Assay outcomes from PubChem.
An excerpt weighted towards active compounds, which were near 1.5% of everything screened.
M4 ag = agonists of human muscarinic M4 receptor (CHRM4). CHO-K1 hM4/Gqi5, Fluo-8 calcium fluorescence; vehicle 0%, full acetylcholine response 100%. activation, % at 3 µM. 360,000 compounds, 0.14% hits. AID 624127;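 active means activation above the run mean over all test wells plus 3 SD, cut at about 32% in these data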;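 further: peak over basal fluorescence ratio per well then scaled between controls; 0% = DMSO wells and 100% = acetylcholine at EC100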
OXTR ag = human OXTR agonism | P30559 | CHO-OTR cells, Fluo-8 calcium fluorescence; normalized: DMSO 0%, oxytocin 100% | activation, % at 3 µM | 320,000 compounds, 0.32% hits | AID 2435;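 active means activation above the mean of all tested compounds plus 3 SD, cutoff set per screening run, cut at about 20% in these data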;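 further: peak over basal fluorescence ratio from a 100 s FLIPR kinetic read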
Target sequence (P30559 whole entry, looked up): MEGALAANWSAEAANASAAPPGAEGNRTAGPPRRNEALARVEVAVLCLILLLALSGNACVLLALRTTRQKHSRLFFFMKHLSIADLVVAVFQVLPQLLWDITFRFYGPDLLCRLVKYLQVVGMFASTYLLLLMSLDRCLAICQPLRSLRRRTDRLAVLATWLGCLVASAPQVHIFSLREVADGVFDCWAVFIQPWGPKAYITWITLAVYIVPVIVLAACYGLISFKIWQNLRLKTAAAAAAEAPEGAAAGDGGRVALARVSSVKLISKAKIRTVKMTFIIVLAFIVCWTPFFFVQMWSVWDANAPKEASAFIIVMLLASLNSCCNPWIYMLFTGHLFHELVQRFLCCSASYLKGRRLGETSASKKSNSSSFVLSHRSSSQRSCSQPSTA
V1aR counter = activates human V1a receptor in oxytocin agonist counter-screen; 320,000 compounds, 0.25% hits; CHO-V1R cells, Fluo-8 calcium fluorescence, agonist mode; 0% DMSO, 100% 3 nM vasopressin; AID 2797; activation, % at 3 µM;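 active means activation above the mean activation of all tested compounds plus 3 SD, per screening run, cut at about 20% in these data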;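 further: signal is peak over basal fluorescence ratio across a 100 second FLIPR read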
OXTR potentiate = human OXTR potentiation. activation, % at 3 µM. 320,000 compounds, 0.061% hits. CHO-OTR cells, Fluo-8 calcium fluorescence, potentiator mode; 0% = oxytocin EC15, 100% = EC100. P30559. AID 2445;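 active means activation above that plate's cutoff, the mean activation of tested compounds plus 3 SD, cut at about 6.6% in these data, passing the limit was not always enough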;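 further: 100% uses oxytocin at 75 nM as the full agonist control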
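test system = CHO-OTR cells, human receptor | compound = single-point 3.0 µM | schedule = 6 min compound pre-incubation at room temperature, 100 s kinetic read | signal = Fluo-8 no-wash calcium dye fluorescence, excitation 470-495 nm, emission 515-575 nm | repeats = single well per compound, singlicate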
CHRM4 antagonist = antagonists of human muscarinic M4 receptor (CHRM4); P08173; inhibition, % at 3 µM; 360,000 compounds, 0.73% hits; CHO-hM4 cells, ACh EC80, Fluo-8 calcium fluorescence;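 active means inhibition above its plate's cutoff, the mean inhibition of sample wells plus 3 SD, cut at about 27% in these data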;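 further: 0% = acetylcholine EC80 with DMSO and 100% = DMSO without agonist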
CHRM4 PAM = potentiates acetylcholine response at human M4 receptor; P08173; CHO-K1 hM4/Gqi5, Fluo-8 calcium fluorescence, ACh EC20; 0% = ACh EC20, 100% = maximal ACh; activation, % at 3 µM; 360,000 compounds, 0.4% hits;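 active means activation above its plate's cutoff, the mean activation of sample wells plus 3 SD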
The depositor's hits bear a star; x = no result shown.

SMILES | M4 ag | OXTR ag | V1aR counter | OXTR potentiate | CHRM4 antagonist | CHRM4 PAM
O=C(NCc1cccnc1)c1ccccc1NS(=O)(=O)c1ccc(Br)cc1 | 4 | 4 | 2 | -1 | -1 | 9
COc1ccc(OC)c(-c2c3cc(O)c(=O)cc-3oc3cc(O)c(O)cc23)c1 | 60* | 715* | 486* | -12 | 13 | -17
COc1ccc(-c2nn(-c3ccccc3)cc2C2CC(c3cccs3)=NN2C(=O)CCCC(=O)O)cc1 (stereo unspecified) | 4 | 8 | 7 | -12 | -7 | 1
CCOC(=O)N1CCN(C(=O)c2cc3c(s2)-c2ccccc2OC3)CC1 | 12 | 1 | 2 | -1 | -25 | 24*
O=C(CCN1C(=O)NC2(CCCC2)C1=O)Nc1ccc(-c2nc3ccccc3s2)cc1 | 28 | 13 | 9 | -10 | 27* | -13
Cc1ccc(C)c(-n2sc3ccc(F)cc3c2=O)c1 | 33* | 17 | 9 | -8 | 10 | -7
O=C(O)c1cccc2c1C(=O)N(Cc1ccncc1)C2 | 1 | 0 | 0 | -2 | 20 | 32*
O=C1CNC(c2ccccc2)C(c2ccccc2)N1 (stereo unspecified) | 0 | x | x | x | -8 | 4
Cc1ccc(-c2csc(NC(=O)c3ccc4c(=O)n5c(nc4c3)CCCCC5)n2)cc1 | 2 | 1 | 1 | -4 | 0 | 23*
COc1ccccc1N1CCN(C(=O)CSc2nnc3c4ccccc4nc(Cc4ccccc4)n23)CC1 | x | 0 | 0 | -7 | x | x
Cn1cccc1/C=N/n1c(-c2ccc(Cl)cc2Cl)n[nH]c1=S | 12 | 26* | 21* | -23 | -2 | -9
Cc1[nH]nc2c1C(c1ccco1)C(C#N)=C(N)O2 (stereo unspecified) | 3 | 1 | 1 | 0 | -6 | 16
CC(=O)c1c(O)cc(C)n(-c2ccc(F)cc2)c1=O | 0 | 2 | 0 | -2 | 9 | -2
c1cc2c(cc1CN1CCN(C3CCCCCC3)CC1)OCO2 | 0 | -1 | 1 | -12 | 46* | -16
CCOC(=O)N1CCC(NC(=O)c2cc3c(-c4cccc(OC)c4)nn(C)c3s2)CC1 | 0 | -1 | 1 | -3 | -5 | 19*
Cc1c(CCOC(=O)c2ccccc2)sc[n+]1CC(=O)c1ccc(Br)cc1 | 1 | 0 | -1 | -2 | 28* | -16
S=c1[nH]ncn1-c1ccccn1 | 0 | -1 | 0 | -7 | 5 | 25*
Nc1nonc1N/N=C\c1ccccc1 | 1 | -1 | 0 | 4 | 27* | 11
COc1c(Cl)cc(C(=O)Nc2cccnc2)cc1Cl | 5 | x | x | x | -6 | -4
CN(C)CCCN(C(=O)COc1ccccc1)c1nc2ccc(Cl)cc2s1 | 5 | 9 | 7 | -9 | -3 | 4
CCc1ccc(Cn2nnc(C(=O)Nc3cccc(C)c3)c2N)cc1 | 4 | 14 | 11 | -9 | 5 | 2
O=C(NCCS(=O)(=O)N1CCN(c2ccc(F)cc2)CC1)C12CC3CC(CC(C3)C1)C2 | 4 | 1 | 6 | -16 | -5 | -1
CCCn1c(=O)c(C(=O)Nc2cccc(C)n2)c(O)c2ccccc21 | 0 | 0 | 1 | -3 | -15 | -3
CC(=O)NCCCc1nc2ccccc2n1Cc1ccccc1C | 2 | 0 | 0 | -5 | 27* | 10
CCOC(=O)c1ccc(N=C2C(=S)N(c3ccc(C(=O)OCC)cc3)C(=N)N2/N=C/c2ccccc2)cc1 | 1 | -1 | 0 | -3 | 99* | -31
O=C1c2ccccc2C(=O)N1CC#CCN1CCN(C(c2ccccc2)c2ccccc2)CC1 | 0 | -1 | 0 | 0 | -23 | -7
O=C(C1=C(O)C(=O)N(c2nccs2)C1c1ccccc1)c1cc2ccccc2o1 (stereo unspecified) | 29 | 20* | 186* | -9 | 11 | -17
Cc1ccc(NC(=S)N(CCCN2CCOCC2)Cc2cccs2)c(C)c1 | 1 | -1 | 1 | -4 | -9 | 0
